Assay results as given in publication PMC10077533 (ACS Omega, 2023).

Experiments:
[1] = tested on: MDA-MB-468 breast cancer cells; assay: JC-1 staining, mitochondrial membrane potential by flow cytometry; assay type: cell-based, human; settings: MDA-MB-468, positive control, 5μM CCCP
[2] = tested on: MDA-MB-468 breast cancer cells; assay: γ-H2AX staining, detection of DNA damage; assay type: cell-based, human; settings: MDA-MB-468, 50 μM
Procedure, shortened: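 MDA-MB-468 cells treated with test compound, then immunocytochemically stained for γ-H2AX, with untreated cells as control. DNA damage imaged as red fluorescence, and red fluorescence intensity quantified.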

[3] = tested on: calf-thymus DNA (ct-DNA); settings: classical DNA intercalator, comparison value; cited from earlier work
[4] = tested on: ct-DNA; settings: obtained from the literature; cited from earlier work

## N#CC(C#N)=NNc1cccc(Cl)c1 [CCCP, carbonyl cyanide m-chlorophenylhydrazone]
[1]
  cells with damaged mitochondria (JC-1 monomers): 76.98%
  cells with healthy mitochondria (red + green fluorescing JC-1 aggregates): 22.08%

## N.N.[Cl][Pt][Cl] [cisplatin]
[2]
  γH2AX (phosphorylated histone) staining: DNA damage

## CC[n+]1c(-c2ccccc2)c2cc(N)ccc2c2ccc(N)cc21 [EtBr, ethidium bromide]
[3]
  Kb value of EtBr (KEtBr): 7 × 10^5 M^–1
[4]
  KEtBr, EtBr binding constant: 1.0 × 10^7 M^–1
